Results on 14 compounds are retold here after PubChem BioAssay.

The nature of assay [1]: inhibitors of TNFa-induced NFkB p65 translocation, primary screen, imaging, HUVEC, MLSMR starter and 10KST1 sets (AID 438).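 For inhibition: signal is the nuclear over cytoplasmic p65 intensity ratio per well.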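 Note: compound added about 3h40 before a 20 min TNFalpha stimulation.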 Particulars: HUVEC TNFa-induced p65 nuclear translocation; cell count: measured here: nuclei count (cytotoxicity indicator), at 2.08 µM; inhibition: at 2 µM, stronger effect = higher value, 0% TNFa-plus-vehicle, 100% no-TNFa wells.
Assay [2] is described as follows: inhibitors of mutant huntingtin aggregation, primary screen, imaging, exon1htt(103Q)mCFP cells, high-content imaging (AID 483;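 active = visual image review flags a hit and inhibition of aggregation exceeds 20%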;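 note: compound exposure lasted 3 days before fixation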;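 for nuclei count: percent of the per-plate median nuclei count of sample wells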). Particulars: exon1htt(103Q)mCFP cell line, aggregate imaging, at 2 µM; inhibition of aggregation: stronger effect = higher value; nuclei count: measured here: cell count, toxicity.
Assay [3] is described as follows: inhibitors of E-selectin induction by TNFa, primary screen, imaging, HUVEC, immunofluorescence, MLSMR starter and 10KST1 sets (AID 487;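 active = visually confirmed hit in the image check and inhibition above 20%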;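 for inhibition: signal is fraction of cell area covered by stained E-selectin grains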;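 for nuclei count: 100% = median nuclei count of all wells on the same plate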). Particulars: HUVEC TNFalpha-induced E-selectin immunofluorescence imaging, at 2 µM; inhibition: stronger effect = higher value; nuclei count: measured here: cell number, toxicity.
Assay [4] deals with Voltage-gated potassium channel subunit beta-2 (Rattus norvegicus) (UniProt P62483). Description: KvBeta enzyme negative modulators, primary screen, biochemical, NADPH fluorescence (AID 622;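 active = fluorescence slope higher than the sample average by over 3 SD, cut at about -0.22 in these data, passing the limit was not always enough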;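 note: slope of raw intensity against log time taken from 70 to 1610 s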). Particulars: recombinant KvBeta, 4-cyanobenzaldehyde reduction, at 10 µM, stronger effect = higher value.
Chain of Voltage-gated potassium channel subunit beta-2 (Rattus norvegicus) (P62483 whole entry, looked up): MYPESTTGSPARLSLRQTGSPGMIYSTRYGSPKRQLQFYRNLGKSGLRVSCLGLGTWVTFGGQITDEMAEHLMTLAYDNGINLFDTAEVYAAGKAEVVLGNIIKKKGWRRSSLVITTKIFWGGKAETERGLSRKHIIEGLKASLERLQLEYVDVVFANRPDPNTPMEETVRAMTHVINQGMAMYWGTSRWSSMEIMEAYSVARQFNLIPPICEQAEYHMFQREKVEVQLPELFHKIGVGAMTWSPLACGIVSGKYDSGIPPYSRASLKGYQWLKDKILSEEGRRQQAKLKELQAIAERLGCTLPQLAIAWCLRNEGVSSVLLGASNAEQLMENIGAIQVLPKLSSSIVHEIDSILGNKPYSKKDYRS
For assay [5] the target is unchanged. Description: KvBeta positive modulators, primary screen, biochemical, NADPH fluorescence (AID 623;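 active = NADPH fluorescence slope more negative than the mean of all samples by about 3 SD, 99.7% confidence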;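 note: fluorescence intensity change per second fitted from 20 to 320 s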). Particulars: Recombinant KvBeta, NADPH fluorescence decrease slope, 10 min; at 10 µM; stronger effect = lower value.
The target of assay [6] is Muscarinic acetylcholine receptor M4 (Homo sapiens) (UniProt P08173). Description: compounds altering M4/GIRK thallium flux, either direction, primary screen, M4 allosteric agonist project, cell-based, HEK293 M4/GIRK, BTC-AM (AID 625;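 active = fluorescence slope after compound addition differing from the mean of all tested samples at 99.7% confidence, mostly higher but some lower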;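 note: thallium influx through GIRK channels coupled to M4 in HEK293 cells with BTC-AM dye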). The following applies: at 10 µM, actives lie on both sides. An outline of the steps:
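System: HEK293 cells with M4 receptor and GIRK channels | Incubation: Cells overnight at 37 °C, BTC-AM loading 1 h, reads 2 min total | Technique: Kinetic BTC-AM fluorescence sampled at 1 Hz, 10 s pre-addition baseline | Measure: Post-addition slope, 15–24 s, of baseline-normalized fluorescence | Control set: Carbachol positive, DMSO negative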

Assay [7] is described as follows: inhibitors of Sendai virus-induced IRF3 signaling, primary screen, TLR/RLR signaling modifier project, cell-based, Sendai virus stimulus, luciferase, 10K MLSCN set (AID 602276;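 active = inhibition at or above 50% at 10 µM; inactive = inhibition below 50%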;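 note: firefly luciferase from ISG56 promoter only with Renilla not read in this screen; 0% = Sendai virus plus DMSO and 100% = medium plus DMSO without virus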). Particulars: HEK293 RL24 IRF3 luciferase reporter, at 10 µM, stronger effect = higher value.
A short description of assay [8]: inhibitors of poly I:C-induced TLR3 signaling, primary screen, cell-based, poly I:C stimulus, luciferase, 10K MLSCN set (AID 602277;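 active = inhibition of the reporter signal at or above 50%; inactive = inhibition below 50%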). The following applies: HEK293-TLR3 RL24 IRF3 luciferase reporter, at 10 µM, stronger effect = higher value. In general terms: Reporter assays use an easily measured gene product as a stand-in for the process of interest.

Active and inactive are the calls of the source.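 Rule for the calls, unless noted: active = inhibition above 20% together with a positive visual image hit; inconclusive = visual image hit but inhibition not above 20%; inactive = no visual image hit.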

Chain of Muscarinic acetylcholine receptor M4 (Homo sapiens) (P08173 whole entry, looked up): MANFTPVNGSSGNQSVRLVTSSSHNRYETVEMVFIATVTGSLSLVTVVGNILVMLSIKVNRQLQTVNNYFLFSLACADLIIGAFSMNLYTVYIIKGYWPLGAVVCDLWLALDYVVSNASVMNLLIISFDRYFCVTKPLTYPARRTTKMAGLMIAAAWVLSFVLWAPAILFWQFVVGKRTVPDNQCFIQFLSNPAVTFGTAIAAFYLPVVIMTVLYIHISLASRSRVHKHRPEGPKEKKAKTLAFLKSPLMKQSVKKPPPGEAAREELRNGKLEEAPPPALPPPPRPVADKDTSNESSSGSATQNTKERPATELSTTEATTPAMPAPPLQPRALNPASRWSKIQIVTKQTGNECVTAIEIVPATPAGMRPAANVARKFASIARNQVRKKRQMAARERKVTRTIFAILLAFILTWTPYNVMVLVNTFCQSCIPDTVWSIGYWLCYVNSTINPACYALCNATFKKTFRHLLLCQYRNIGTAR

As a reminder, the inhibition is the drop in the measured response relative to a control, in per cent. Regarding `CC(=O)Nc1ccc(OC(=O)c2cccnc2)cc1`, in assay [1], the cell count was 367. For the same compound, the inhibition in assay [1] is 0.3% (inactive); in assay [3], -194% (inactive); in assay [7], -10.8% (inactive); in assay [8] it was -12.7% (inactive). Besides, in assay [2], the inhibition of aggregation was -13.8% (inactive). Further, the nuclei count in assay [2] was 103%; in assay [3] it was 112%. The results for the fluorescence slope in assay [4] and in assay [6] were -0.318 (inactive) and 0.00601 (inactive), respectively. Further, in assay [5], the NADPH fluorescence slope is -4.9e-05 (inactive).

Regarding `CCC(=O)N1CCc2cc(Br)cc(S(=O)(=O)N3CCCCCC3)c21`, the cell count in assay [1] turned out to be 434. In addition, the inhibition in assay [1] was -3.9% (inactive); in assay [3], 13.2% (inactive); in assay [7], 7.37% (inactive); in assay [8], 12.3% (inactive). Further, in assay [2], the inhibition of aggregation is 34.8% (inactive). In addition, the results for the nuclei count in assay [2] and in assay [3] were 65.9% and 99.9%, respectively. For the same compound, the fluorescence slope in assay [4] was -0.54 (inactive); in assay [6], 0.00616 (inactive). Besides, in assay [5], the NADPH fluorescence slope is -5.4e-06 (inactive).

Consider `Cc1onc(-c2ccccc2)c1C(N)=O`, for which, in assay [1], the cell count was 506. Further, the inhibition in assay [1] is -11.2% (inactive); in assay [3], -158% (inactive); in assay [7], 16% (inactive); in assay [8] it was 16.2% (inactive). Also, the inhibition of aggregation in assay [2] was -1.6% (inactive). Also, the results for the nuclei count in assay [2] and in assay [3] were 98.5% and 159%, respectively. The results for the fluorescence slope in assay [4] and in assay [6] were -0.563 (inactive) and 0.00641 (inactive), respectively. For the same compound, the NADPH fluorescence slope in assay [5] was -6.3e-05 (inactive).

Regarding `O=C(Nc1nc(-c2ccccc2)cs1)C1CCCCN1S(=O)(=O)c1ccccc1` (centres undefined), the cell count in assay [1] came out at 509. Moreover, the inhibition in assay [1] was 6.9% (inactive); in assay [3], -18.7% (inactive); in assay [7], -0.318% (inactive); in assay [8], 1.39% (inactive). Moreover, the inhibition of aggregation in assay [2] is -0.8% (inactive). Further, the figures for the nuclei count in assay [2] and in assay [3] were 101% and 96.2%, respectively. In addition, the fluorescence slope is -0.659 (inactive) in assay [4] and 0.00633 (inactive) in assay [6]. Moreover, in assay [5], the NADPH fluorescence slope was 1.4e-05 (inactive).

As for `Cc1nc2ccc(NC(=O)N3CCC(c4ccccc4)C3)cc2nc1C` (centres undefined), the cell count in assay [1] came out at 551. The inhibition in assay [1] was 4.3% (inactive); in assay [3], 20.7% (inactive); in assay [7], -0.553% (inactive); in assay [8], -40.6% (inactive). Besides, the inhibition of aggregation in assay [2] was 9.2% (inactive). Besides, the nuclei count in assay [2] came out at 106%; in assay [3], 68.5%. Besides, the fluorescence slope in assay [4] is -0.0383 (inactive); in assay [6], 0.00546 (inactive). For the same compound, the NADPH fluorescence slope in assay [5] was 9.4e-06 (inactive).

With `CC(NO)C(C)(C)NO` (centres undefined), the cell count in assay [1] was determined as 331. Moreover, the inhibition in assay [1] is 4.4% (inactive); in assay [3], -18.8% (inactive); in assay [7], 3.35% (inactive); in assay [8], 10.7% (inactive). Besides, the inhibition of aggregation in assay [2] was -7.5% (inactive). For the same compound, the results for the nuclei count in assay [2] and in assay [3] were 101% and 126%, respectively. Also, the fluorescence slope in assay [4] was -0.493 (inactive); in assay [6], 0.00819 (inactive). In addition, in assay [5], the NADPH fluorescence slope was 9e-05 (inactive).

For `CCOC(=O)c1[nH]c2ccc(C)cc2c1N=C(C)N(C)C`, in assay [1], the cell count is 579. Moreover, the inhibition was 5.2% (inactive) in assay [1], -27.2% (inactive) in assay [3], 20.7% (inactive) in assay [7] and 21.2% (inactive) in assay [8]. In addition, in assay [2], the inhibition of aggregation is -6.9% (inactive). Moreover, the nuclei count in assay [2] was 100%; in assay [3], 108%. In addition, the fluorescence slope is -0.563 (inactive) in assay [4] and 0.00488 (inactive) in assay [6]. Besides, the NADPH fluorescence slope in assay [5] is -6e-05 (inactive).

For `COCCn1c(=NC(=O)CSC(C)=O)sc2cc(F)ccc21`, the cell count in assay [1] was 426. The inhibition in assay [1] was -6.2% (inactive); in assay [3], -22% (inactive); in assay [7], 13.7% (inactive); in assay [8], 22.7% (inactive). Moreover, the inhibition of aggregation in assay [2] is 33.6% (inactive). Moreover, the nuclei count was found to be 93.7% in assay [2] and 106% in assay [3]. In addition, the fluorescence slope was -0.379 (inactive) in assay [4] and 0.00556 (inactive) in assay [6]. Also, the NADPH fluorescence slope in assay [5] was 4.1e-05 (inactive).

For `CCCN1CCN(C(=O)c2cn(CC(C)C)c(=O)c3cc(OC)c(OC)cc23)CC1`, in assay [1], the cell count worked out at 566. The inhibition in assay [1] was -25.1% (inactive); in assay [3] it was -9.9% (inactive); in assay [7], 15.6% (inactive); in assay [8], 20.6% (inactive). Further, the inhibition of aggregation in assay [2] is -3.2% (inactive). For the same compound, the nuclei count worked out at 113% in assay [2] and 105% in assay [3]. Also, the fluorescence slope in assay [4] is -0.441 (inactive); in assay [6], 0.00598 (inactive). Besides, in assay [5], the NADPH fluorescence slope is -4.3e-05 (inactive).

For the compound `Cc1nc2c3cnn(-c4ccccc4)c3ncn2n1`, the cell count in assay [1] was 470. Moreover, the inhibition in assay [1] was 1.7% (inactive); in assay [3], -62.2% (inactive); in assay [7], -1.03% (inactive); in assay [8], -18.2% (inactive). The inhibition of aggregation in assay [2] is -9.9% (inactive). The nuclei count in assay [2] stood at 105%; in assay [3], 108%. In addition, the values for the fluorescence slope in assay [4] and in assay [6] were -0.406 (inactive) and 0.00848 (inactive), respectively. In assay [5], the NADPH fluorescence slope is 8.7e-05 (inactive).

Consider `CCN(CC)c1ccc(NC(=O)c2cncc(Br)c2)cc1`, for which, in assay [1], the cell count was determined as 218. The inhibition was 0.6% (inactive) in assay [1], -31.6% (inactive) in assay [3], -32.8% (inactive) in assay [7] and -129% (inactive) in assay [8]. Besides, the inhibition of aggregation in assay [2] is 28% (inactive). Besides, the nuclei count in assay [2] turned out to be 86.8%; in assay [3], 104%. Also, the fluorescence slope is -0.59 (inactive) in assay [4] and 0.00416 (inactive) in assay [6]. The NADPH fluorescence slope in assay [5] was -6e-05 (inactive).

On to `O=C(Nc1ccc(Cl)cc1)N1CCSCC1`, for which the cell count in assay [1] came out at 358. The inhibition is 6.3% (inactive) in assay [1], 37.4% (inactive) in assay [3], -2.29% (inactive) in assay [7] and -14.3% (inactive) in assay [8]. Besides, the inhibition of aggregation in assay [2] is -8.3% (inactive). For the same compound, the nuclei count in assay [2] came out at 104%; in assay [3], 84.1%. Further, the fluorescence slope in assay [4] was -0.494 (inactive); in assay [6], 0.00504 (inactive). The NADPH fluorescence slope in assay [5] was -3e-05 (inactive).

In the case of `CC1(C)NC(=O)N(CNc2cc(Cl)ccc2Cl)C1=O`, the cell count in assay [1] was 649. Moreover, the inhibition was -17.4% (inactive) in assay [1], 0.8% (inactive) in assay [3], 10.6% (inactive) in assay [7] and 21.9% (inactive) in assay [8]. Moreover, the inhibition of aggregation in assay [2] is -1.9% (inactive). The nuclei count was found to be 105% in assay [2] and 96.7% in assay [3]. The figures for the fluorescence slope in assay [4] and in assay [6] were -0.435 (inactive) and 0.00524 (inactive), respectively. The NADPH fluorescence slope in assay [5] is -0.000384 (inactive).

For the compound `CC1(C)OC(=O)C(=CNc2ccccc2)C(=O)O1`, in assay [1], the cell count stood at 548. For the same compound, the inhibition in assay [1] was 9.4% (inactive); in assay [3], 54.3% (inactive); in assay [7], -10% (inactive); in assay [8], 99% (active). The inhibition of aggregation in assay [2] is -4.1% (inactive). Moreover, the figures for the nuclei count in assay [2] and in assay [3] were 108% and 102%, respectively. Further, the values for the fluorescence slope in assay [4] and in assay [6] were -0.617 (inactive) and 0.00548 (inactive), respectively. Further, in assay [5], the NADPH fluorescence slope was -1.8e-06 (inactive).
